Usually IC50 stands for the point on the concentration scale where inhibition reaches its midpoint. Low readings indicate higher potency, high ones lower potency. As a reminder, the CC50 is the concentration at which the toxic effect on the cells reaches its halfway point. Lower therefore signals greater toxicity to the cells.

8 compounds from ChEMBL document CHEMBL1138356, “Design and synthesis of human immunodeficiency virus entry inhibitors: sulfonamide as an isostere for the alpha-ketoamide group” (J Med Chem, 2007) can be followed below.

The subject of data set [1] is Human immunodeficiency virus 1. The data set can be described thus: Antiviral activity against HIV1 pseudovirus in U87 cells expressing CD4 and CCR5 after 72 hrs by M33 pseudotyped assay. Type of data set: functional, organism-based, U-87MG ATCC. The note with it: Human immunodeficiency virus 1, U-87 MG. An outline of the steps: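 M33 pseudotyped viral attachment assay giving IC50 values. Specificity for HIV was judged by counter-screening against AMLV-pseudotyped virus at concentrations above 100× the M33 IC50.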

Data set [2] has as its system Human immunodeficiency virus. The data set can be described thus: Antiviral activity against HIV 589.000033 by viral replication assay. Format: functional, organism-based. The settings on record: Human immunodeficiency virus 1.
Data set [3] relates to Human immunodeficiency virus. The data set can be described thus: Antiviral activity against HIV 584.000088 by viral replication assay. Type of data set: functional, organism-based. The note with it: Human immunodeficiency virus 1.
Data set [4] deals with Human immunodeficiency virus. The data set can be described thus: Antiviral activity against HIV 584.000241 by viral replication assay. Format: functional, organism-based. The settings on record: Human immunodeficiency virus 1.
The subject of data set [5] is Human immunodeficiency virus. The data set can be described thus: Antiviral activity against HIV 584.000030 by viral replication assay. Format: functional, organism-based. The note with it: Human immunodeficiency virus 1.
Data set [6] relates to Human immunodeficiency virus. The data set can be described thus: Antiviral activity against HIV 584.000058 by viral replication assay. Format: functional, organism-based. The note with it: Human immunodeficiency virus 1.
Data set [7] has as its system Human immunodeficiency virus. The data set can be described thus: Antiviral activity against HIV 589.000049 by viral replication assay. Format: functional, organism-based. The note with it: Human immunodeficiency virus 1.
Data set [8] has as its system Human immunodeficiency virus. The data set can be described thus: Antiviral activity against HIV 584.000220 by viral replication assay. Type of data set: functional, organism-based. The settings on record: Human immunodeficiency virus 1.
Data set [9] can be described thus: Cytotoxicity against human U87 cells expressing CD4 and CXCR4. Type of data set: cell-based, U-87MG ATCC.
The test system of data set [10] is Human immunodeficiency virus. The data set can be described thus: Antiviral activity against HIV 584.000063P1B by viral replication assay. The note with it: Human immunodeficiency virus 1. Format: functional, organism-based.
For data set [11], the system named is Human immunodeficiency virus. The data set can be described thus: Antiviral activity against HIV 589.000821 by viral replication assay. Format: functional, organism-based. The settings on record: Human immunodeficiency virus 1.
Data set [12] deals with Human immunodeficiency virus. The data set can be described thus: Antiviral activity against HIV 584.000016 by viral replication assay. The settings on record: Human immunodeficiency virus 1.
Data set [13] concerns Human immunodeficiency virus. The data set can be described thus: Antiviral activity against HIV 208.000923 by viral replication assay. Type of data set: functional, organism-based. The settings on record: Human immunodeficiency virus 1.
Data set [14] concerns Human immunodeficiency virus. The data set can be described thus: Antiviral activity against HIV 584.000039 by viral replication assay. Format: functional, organism-based. The note with it: Human immunodeficiency virus 1.

The structures appear in SMILES notation.

For `COc1ccnc2[nH]cc(C(=O)C(=O)N3CCN(C(=O)c4ccccc4)C[C@H]3C)c12`, the IC50 in [1] was 8 nM; in [2], 28 nM; in data set [3], 14 nM; in data set [4], 118 nM; in [5] it was 31 nM; in data set [6], 58 nM. For the same compound, the 50% inhibitory concentration (IC50) in data set [7] worked out at 6 nM; in data set [8], 4 nM; in data set [10] it was 37 nM; in data set [11], 2800 nM; in [12], 40 nM; in data set [13] it was 1400 nM. Half-maximal inhibition in data set [14] (IC50) was put at 400 nM. In addition, the CC50 in data set [9] was greater than 40000 nM.
Regarding `CC1CN(C(=O)c2ccccc2)CCN1S(=O)(=O)c1c[nH]c2c(-n3ccnn3)nccc12` (racemic), the IC50 in data set [1] was found to be 54 nM; in data set [2], 492 nM; in data set [3], 116 nM; in data set [4], 8 nM; in data set [5], 267 nM; in data set [6], 1400 nM. The IC50 in [7] came to 46 nM; in data set [8] it was 2 nM; in [10] it was 460 nM; in data set [11], 330 nM; in data set [12], 513 nM; in data set [13], 465 nM. In addition, in data set [14], the IC50 came out at 1800 nM. Besides, in data set [9], the half-maximal cytotoxic concentration (CC50) is greater than 40000 nM.
Compound `CC1CN(C(=O)c2ccc3[nH]ccc3c2)CCN1S(=O)(=O)c1c[nH]c2ncccc12` (racemic) gave a concentration for half-maximal inhibition (IC50) in data set [1] of 4600 nM. Further, the CC50 in [9] is greater than 40000 nM.
Regarding `CC1CN(C(=O)c2cccs2)CCN1S(=O)(=O)c1c[nH]c2ncccc12` (racemic), the IC50 in data set [1] stood at 4600 nM. In [9], this compound had a CC50 greater than 40000 nM.
`CC1CN(C(=O)c2ccc3occc3c2)CCN1S(=O)(=O)c1c[nH]c2ncccc12` (racemic) yielded an IC50 in data set [1] of 10000 nM. In data set [9], this compound came in with a 50% cytotoxic concentration (CC50) greater than 40000 nM.
`Cc1ccc(C(=O)N2CCN(S(=O)(=O)c3c[nH]c4ncccc34)C(C)C2)cc1` (racemic): in data set [1], the IC50 was found to be 12400 nM. This compound came in with a CC50 in data set [9] greater than 40000 nM.
`CC1CN(C(=O)c2ccc3scnc3c2)CCN1S(=O)(=O)c1c[nH]c2ncccc12` (racemic) displayed an IC50 in data set [1] of 12600 nM. The compound also displayed a CC50 in [9] greater than 40000 nM.
`CC1CN(C(=O)c2cnc3ccccc3n2)CCN1S(=O)(=O)c1c[nH]c2ncccc12` (racemic): the IC50 in data set [1] came out at 5400 nM. The CC50 in [9] is greater than 40000 nM.
